Test results: ChEMBL document CHEMBL1133812, “Small molecule somatostatin receptor subtype-2 antagonists” (Bioorg Med Chem Lett, 2001)
Where a SMILES comes first, the peptide text is derived from it. [ ]: non-standard residue; d: D form. The star is where a group is joined. Phe(3-F) = N[C@@H](Cc1cccc(F)c1)C(=O)O; Tos = Cc1ccc(S(=O)(=O)*)cc1

Columns and labels:
[1] = target: Somatostatin receptor type 2 (Sus scrofa); experiment: Inhibitory concentration towards binding of sst2 receptor using [125I]somatostatin as radioligand in Neuro2A cells
[2] = target: Somatostatin receptor type 2 (Homo sapiens, UniProt P30874); experiment: Antagonistic activity towards sst2 receptor in GH4C1 cells a concentration of 1-2 x 10e6/mL incubated for 20 minutes; assay type: functional, cell-based, GH4-C1
Sequence of Somatostatin receptor type 2 (P30874 whole entry): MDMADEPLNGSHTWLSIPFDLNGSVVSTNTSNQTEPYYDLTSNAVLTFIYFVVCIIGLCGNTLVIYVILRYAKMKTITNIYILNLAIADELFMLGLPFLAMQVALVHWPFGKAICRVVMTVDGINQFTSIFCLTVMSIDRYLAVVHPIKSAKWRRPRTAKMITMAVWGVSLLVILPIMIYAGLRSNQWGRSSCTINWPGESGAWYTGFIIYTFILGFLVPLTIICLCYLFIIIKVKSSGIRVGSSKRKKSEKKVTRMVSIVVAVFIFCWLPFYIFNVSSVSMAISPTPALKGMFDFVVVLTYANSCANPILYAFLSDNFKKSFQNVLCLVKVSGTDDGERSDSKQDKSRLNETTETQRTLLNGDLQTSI
How it was run: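 GH4C1 pituitary cells (1–2×10⁶/mL) exposed to compound dose-titrations with 100 nM VIP plus 10 nM somatostatin 14, 20 min at 37 °C. cAMP content read against cAMP standards in adenylyl cyclase activation plates. Antagonism scored as a cAMP rise over VIP+somatostatin control wells. Values from single experiments or means of 2–4 replicate experiments.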

SMILES	IC50 [1] [nM]	IC50 [2] [nM]	IC50 ([1]; neuro2a) [nM]	IC50 ([2]; gh4-c1) [nM]
COC(=O)[C@H](CCCN=C(N)N)NC(=O)[C@H](Cc1cccc(F)c1)NS(=O)(=O)c1ccc(C)cc1 (Tos-[Phe(3-F)]-Arg-OMe)	> 2000	6500	–	–
Cc1ccc(S(=O)(=O)N2CCN(C(=O)N[C@H](Cc3c[nH]c4ccccc34)C(=O)N[C@@H](CCCCN)C(=O)OC(C)(C)C)CC2)cc1	9.2	7700	–	–
CC(C)(C)C1N[C@H](C(=O)NC(Cc2cccc3ccccc23)C(N)=O)CSSC[C@@H](NC(=O)C(N)Cc2cccc(F)c2)C(=O)NC(Cc2cccnc2)C(=O)N[C@@H](Cc2c[nH]c3ccccc23)C(=O)N[C@@H](CCCCN)C1=O (stereo partly drawn)	–	–	4.1	270
CC(C)(C)OC(=O)[C@H](CCCCN)NC(=O)[C@@H](Cc1c[nH]c2ccccc12)NC(=O)N1CCC(n2c(=O)[nH]c3ccccc32)CC1	0.26	6.5	–	–

Continued, values first:

IC50 [1] [nM]	IC50 [2] [nM]	IC50 ([1]; neuro2a) [nM]	IC50 ([2]; gh4-c1) [nM]	SMILES
4.4	67	–	–	Cc1ccc(C(=O)N2CCN(C(=O)N[C@H](Cc3c[nH]c4ccccc34)C(=O)N[C@@H](CCCCN)C(=O)OC(C)(C)C)CC2)cc1
3.2	120	–	–	CC(C)(C)OC(=O)[C@H](CCCCN)NC(=O)[C@@H](Cc1c[nH]c2ccccc12)NC(=O)C1CCN(S(=O)(=O)c2ccccc2)CC1
85	1200	–	–	CC(C)(C)OC(=O)[C@H](CCCCN)NC(=O)[C@H](Cc1c[nH]c2ccccc12)NC(=O)c1ccc(-c2ccccc2)cc1
2.9	29	–	–	CC(C)(C)OC(=O)[C@H](CCCCN)NC(=O)[C@@H](Cc1c[nH]c2ccccc12)NC(=O)N1CCN(S(=O)(=O)c2ccccc2)CC1
6.9	1600	–	–	CC(C)(C)OC(=O)[C@H](CCCCN)NC(=O)[C@@H](Cc1c[nH]c2ccccc12)NC(=O)N1CCN(C(=O)c2ccccc2)CC1
